Nine molecules from ChEMBL document CHEMBL1139802, “Pyrazole inhibitors of HMG-CoA reductase: an attempt to dramatically reduce synthetic complexity through minimal analog re-design” (Bioorg Med Chem Lett, 2007) can be followed below.

For assay [1], the system named is Hamster. As to the kind of experiment: Inhibition of cholesterol synthesis in hamster at 10 mg/kg, po after 3 to 5 hrs relative to control. The arrangement: scale not given: the % may be the effect or the level left. Format: functional, Cricetinae. The gist of the method: (§1)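 Male Syrian Golden hamsters received a single oral 10 mg/kg dose. A bolus of sodium 14C-acetate was given at 2, 3 or 4 h post-dose, giving 2–4, 3–5 and 4–6 h windows. Label incorporated into plasma cholesterol was measured over the following 2 h. Results are reported as percent change in incorporation relative to vehicle-dosed animals.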

In another assay the test system is L6. As to the kind of experiment: Inhibition of cholesterol synthesis in L6 myocytes. The assay is classed as functional, cell-based. The following applies: Rattus norvegicus.
Assay [2] has as its target T1, 3-hydroxy-3-methylglutaryl-coenzyme A reductase (Rattus norvegicus, UniProt P51639).
T1 sequence (P51639 whole entry): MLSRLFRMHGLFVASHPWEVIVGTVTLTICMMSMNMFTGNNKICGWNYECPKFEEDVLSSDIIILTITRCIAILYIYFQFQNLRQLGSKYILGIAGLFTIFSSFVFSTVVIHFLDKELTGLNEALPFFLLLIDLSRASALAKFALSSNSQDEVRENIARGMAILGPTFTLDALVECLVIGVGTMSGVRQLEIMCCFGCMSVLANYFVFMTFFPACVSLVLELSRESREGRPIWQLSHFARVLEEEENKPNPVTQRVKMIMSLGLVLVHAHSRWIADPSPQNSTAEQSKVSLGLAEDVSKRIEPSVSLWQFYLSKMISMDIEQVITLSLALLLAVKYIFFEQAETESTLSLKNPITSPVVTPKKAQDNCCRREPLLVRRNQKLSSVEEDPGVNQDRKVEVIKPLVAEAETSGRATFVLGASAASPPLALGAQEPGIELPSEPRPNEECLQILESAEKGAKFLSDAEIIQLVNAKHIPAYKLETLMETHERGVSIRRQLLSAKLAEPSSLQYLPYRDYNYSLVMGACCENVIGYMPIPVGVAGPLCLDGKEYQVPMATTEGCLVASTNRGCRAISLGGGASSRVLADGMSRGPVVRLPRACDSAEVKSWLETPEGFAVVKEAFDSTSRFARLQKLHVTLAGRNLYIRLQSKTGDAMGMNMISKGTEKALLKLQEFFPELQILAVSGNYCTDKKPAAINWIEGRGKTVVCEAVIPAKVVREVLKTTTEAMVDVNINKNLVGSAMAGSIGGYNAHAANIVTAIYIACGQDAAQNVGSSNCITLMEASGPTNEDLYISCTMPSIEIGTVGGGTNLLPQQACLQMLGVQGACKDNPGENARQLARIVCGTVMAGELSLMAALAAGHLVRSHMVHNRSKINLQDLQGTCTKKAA
As to the kind of experiment: Inhibition of HMG-CoA reductase in rat liver microsomes. The arrangement: species or system Microsome.

A short description of assay [3]: Inhibition of cholesterol synthesis in rat hepatocytes. The assay is classed as functional, cell-based. To be noted: Hepatocyte.
Assay [4] concerns Hamster. As to the kind of experiment: Inhibition of cholesterol synthesis in hamster at 10 mg/kg, po after 2 to 4 hrs relative to control. The assay is classed as functional, Cricetinae. The arrangement: scale not given: the % may be the effect or the level left. The method in brief: as §1
Assay [5] deals with Hamster. As to the kind of experiment: Inhibition of cholesterol synthesis in hamster at 10 mg/kg, po after 4 to 6 hrs relative to control. Format: functional, Cricetinae. The arrangement: scale not given: the % may be the effect or the level left. The gist of the method: as §1

Broadly, the IC50 is the point on the concentration scale where inhibition reaches its midpoint.

Each structure is given as a SMILES string.

Consider `COCc1cccc(CNC(=O)c2nn(-c3ccc(F)cc3)c(OC[C@@H](O)C[C@@H](O)CC(=O)O)c2C(C)C)c1`, for which the Activity in the assay on Hamster [1] was -6%. Besides, the IC50 with L6 is 3600 nM; in assay [2], 31 nM; in assay [3], 1.1 nM.
On to `CC(C)c1c(C(=O)N(C)CC2CCCCC2)nn(-c2ccc(F)cc2)c1OC[C@@H](O)C[C@@H](O)CC(=O)O`, for which the Activity with Hamster [1] stood at 23%. The results for the IC50 (with L6; in assay [2]; in assay [3]) were 2510 nM, 6.2 nM and 1.3 nM, respectively.
Turning to `CC(C)c1c(C(=O)N2CCC[C@H](c3ccccc3)C2)nn(-c2ccc(F)cc2)c1CC[C@@H](O)C[C@@H](O)CC(=O)O`, the Activity is reported as -78% with Hamster [4] and -57% in the assay with Hamster [1]. Besides, the figures for the IC50 (in the assay on L6; in assay [2]; in assay [3]) were 310 nM, 2.1 nM and 0.28 nM, respectively.
`Cc1ccc(CNC(=O)c2nn(-c3ccc(F)cc3)c(OC[C@@H](O)C[C@@H](O)CC(=O)O)c2C(C)C)cc1`: the figures for the Activity in the assay with Hamster [4] and with Hamster [5] were -30% and 9%, respectively. Also, the half-inhibitory concentration (IC50) in the assay with L6 stood at 2110 nM; in assay [2], 15 nM; in assay [3], 1.8 nM.
`CC(C)c1c(C(=O)N(C)Cc2cccc(Cl)c2)nn(-c2ccc(F)cc2)c1OC[C@@H](O)C[C@@H](O)CC(=O)O`: the Activity in the assay on Hamster [1] stood at 0%. Besides, the figures for the IC50 (with L6; in assay [2]; in assay [3]) were 2120 nM, 8.3 nM and 1.8 nM, respectively.
Regarding `CC(C)c1c(C(=O)N(C)Cc2ccc(F)c(F)c2)nn(-c2ccc(F)cc2)c1OC[C@@H](O)C[C@@H](O)CC(=O)O`, in the assay on Hamster [1], the Activity is -5%. The IC50 was determined as 4570 nM in the assay on L6, 5.7 nM in assay [2] and 8 nM in assay [3].
For the molecule `CC(C)c1c(C(=O)N(C)Cc2cccc(F)c2)nn(-c2ccc(F)cc2)c1OC[C@@H](O)C[C@@H](O)CC(=O)O`, the results for the Activity in the assay on Hamster [4] and in the assay with Hamster [5] were -41% and -1%, respectively. Moreover, the IC50 in the assay with L6 stood at 2470 nM; in assay [2] it was 14 nM; in assay [3], 1.9 nM.
For `CC(C)c1nc(N(C)S(C)(=O)=O)nc(-c2ccc(F)cc2)c1/C=C/[C@@H](O)C[C@@H](O)CC(=O)O` [ROSUVASTATIN], the Activity in the assay on Hamster [4] is -76%; in the assay on Hamster [5] it was -46%. For the same molecule, the IC50 in the assay on L6 came out at 210 nM; in assay [2], 2.1 nM; in assay [3], 0.23 nM.
On to `CC(C)c1c(C(=O)N(C)Cc2ccccc2F)nn(-c2ccc(F)cc2)c1OC[C@@H](O)C[C@@H](O)CC(=O)O`, for which, in the assay on Hamster [1], the Activity is -4%. In addition, the IC50 with L6 was determined as 11600 nM; in assay [2], 8.7 nM; in assay [3], 3.2 nM.
